The values that follow come from ChEMBL document CHEMBL1153939, “Novel antagonists of serotonin-4 receptors: synthesis and biological evaluation of pyrrolothienopyrazines” (Bioorg Med Chem, 2009).

Active and inactive are the calls of the source. Bounds are passed on as bounds.

Data set [1] has as its target 5-hydroxytryptamine receptor 4 (Cavia porcellus, UniProt O70528). Description: Displacement of [3H]GR-113808 from 5HT4 receptor in guinea pig striatum membrane. In kind it is cell membranes. The gist of the method:
(§1)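 Guinea pig membranes (15 µg protein/mL) incubated 30 min at 37 °C with 0.6 nM [3H]GR113808 in 50 mM HEPES, pH 7.4, with fixed test concentrations. Nonspecific binding defined with 10 µM serotonin.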
Background: Displacement assays read how much labelled ligand stays bound in the presence of the test substance.

Data set [2] is described as follows: Toxicity in ip dosed NMRI mouse. The following applies: in vivo. The data set is classed as organism-based. The gist of the method:
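Male NMRI mice (20–24 g) given ip drug in saline (10 mL/kg), groups of 4. Behavioural and neurological changes scored against controls by a standardized observation technique at 30 min, 3 h and 24 h post-dose. Approximate LD50 derived from deaths counted at 24 h.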

In data set [3] the test system is Mus musculus. Description: Toxicity in NMRI mouse assessed as spontaneous alteration performance ar 0.3 to 3 mg/kg, ip by Y-maze test. In kind it is organism-based. The arrangement: dose 0.3-3 mg/kg, route intraperitoneal. The following applies: in vivo. In outline:
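Spontaneous alternation in male NMRI mice. Drug given ip in saline at 0.3, 1 and 3 mg/kg, 30 min before testing, with or without scopolamine 1 mg/kg. Four groups per dose: control, scopolamine, drug alone, drug+scopolamine. Alternation % = actual alternations/(total arm entries − 2) × 100. ANOVA plus Fisher PLSD.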

Data set [4] has as its system Mus musculus. The data set is described as follows: Antinociceptive activity against acetic acid-induced writhing in NMRI mouse assessed as number of stretches at 1 mg/kg, ip by writhing test. In kind it is functional. The note with it: route intraperitoneal. The gist of the method:
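Groups of 8 male NMRI mice (20–24 g). Compound or reference given ip in saline (10 mL/kg) 15 min before ip 0.6% aqueous acetic acid (10 mL/kg). Stretches (back arching, pelvic rotation, hind-limb extension) counted over 10 min, beginning 10 min after acid. ANOVA + Fisher PLSD versus control.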
Background: An intraperitoneal irritant provokes the stretching counted in writhing tests.

For data set [5], the system named is Mus musculus. The data set is described as follows: Analgesic activity in NMRI mouse assessed as reaction time taken to lick fore paw at 0.01 to 1 mg/kg, ip by hot plate test. The data set is classed as functional, organism-based. In outline: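 Male NMRI mice (20–24 g), 10 per group, each pre-screened twice on a 55 °C plate (response required within 4–12 s). Compound given ip in saline (10 mL/kg) at 0.01, 0.1 and 1 mg/kg. Time to forepaw licking recorded 15 and 30 min post-injection; 30 s cutoff. ANOVA + Fisher PLSD.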
(In general: Hot-plate and tail-flick tests time the reaction to a heat stimulus.)

For data set [6], the target named is T1, 5-hydroxytryptamine receptor 3A (Homo sapiens, UniProt P46098).
T1 sequence (P46098 whole entry): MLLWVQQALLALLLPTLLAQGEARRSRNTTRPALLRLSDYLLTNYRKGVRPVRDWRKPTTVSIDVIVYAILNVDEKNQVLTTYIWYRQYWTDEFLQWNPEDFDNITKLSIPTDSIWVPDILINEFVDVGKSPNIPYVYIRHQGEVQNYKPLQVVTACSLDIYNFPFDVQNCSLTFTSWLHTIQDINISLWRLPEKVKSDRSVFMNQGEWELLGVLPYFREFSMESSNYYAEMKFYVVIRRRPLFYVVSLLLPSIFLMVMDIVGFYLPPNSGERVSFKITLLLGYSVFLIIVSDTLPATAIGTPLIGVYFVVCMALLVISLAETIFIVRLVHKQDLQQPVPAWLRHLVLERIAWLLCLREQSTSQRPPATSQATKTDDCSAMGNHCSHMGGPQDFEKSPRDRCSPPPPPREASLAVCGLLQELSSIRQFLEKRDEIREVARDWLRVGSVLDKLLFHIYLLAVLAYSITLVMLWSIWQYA
Description: Antagonist activity at 5HT3 receptor in hybrid NG108-15 cells assessed as inhibition of 5HT-induced current by electrophysiology. The data set is classed as functional, cell-based. The gist of the method:
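NG108-15 cells grown in DMEM-HG with 5% FBS and HAT, then differentiated on polylysine glass with 2% DMSO for 48 h followed by ≥24 h with 1 mM dibutyryl-cAMP. Whole-cell recording at −60 mV in HEPES saline, pH 7.3, with a CsCl/CsMeSO3 pipette solution. 5-HT 50 µM applied by gravity every 2.5 min.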

In data set [7] the target is T2, 5-hydroxytryptamine receptor 1A (Homo sapiens, UniProt P08908).
T2 sequence (P08908 whole entry): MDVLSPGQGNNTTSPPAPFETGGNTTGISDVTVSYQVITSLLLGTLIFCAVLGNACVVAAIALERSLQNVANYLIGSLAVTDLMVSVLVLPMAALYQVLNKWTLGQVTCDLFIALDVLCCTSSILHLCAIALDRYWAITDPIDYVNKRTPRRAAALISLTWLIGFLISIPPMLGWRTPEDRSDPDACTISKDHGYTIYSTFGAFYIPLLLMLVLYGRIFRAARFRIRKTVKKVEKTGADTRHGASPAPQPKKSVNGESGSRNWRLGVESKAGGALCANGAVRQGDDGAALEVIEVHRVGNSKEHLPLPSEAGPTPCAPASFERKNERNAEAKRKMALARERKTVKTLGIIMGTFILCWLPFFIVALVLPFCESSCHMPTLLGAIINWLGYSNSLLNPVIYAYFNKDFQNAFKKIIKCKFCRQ
Description: Displacement of [3H]8OH-DPAT from human recombinant 5HT1A receptor.

In data set [8] the target is 5-hydroxytryptamine receptor 1B (Rattus norvegicus, UniProt P28564). Description: Displacement of [3H]5OH-tryptamine form 5HT1B receptor in rat cerebral cortex. In kind it is tissue-based.
Sequence of 5-hydroxytryptamine receptor 1B (P28564 whole entry): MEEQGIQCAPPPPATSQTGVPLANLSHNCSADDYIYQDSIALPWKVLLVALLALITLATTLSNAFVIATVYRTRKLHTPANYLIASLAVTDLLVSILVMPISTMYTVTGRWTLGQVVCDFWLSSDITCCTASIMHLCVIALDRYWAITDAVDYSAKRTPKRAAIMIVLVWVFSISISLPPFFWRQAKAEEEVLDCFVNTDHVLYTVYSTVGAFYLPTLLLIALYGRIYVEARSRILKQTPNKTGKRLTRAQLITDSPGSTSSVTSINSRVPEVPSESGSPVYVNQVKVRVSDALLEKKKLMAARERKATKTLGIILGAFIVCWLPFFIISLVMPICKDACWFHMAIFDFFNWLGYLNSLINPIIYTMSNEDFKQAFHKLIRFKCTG
Data set [9] addresses 5-hydroxytryptamine receptor 1D (Rattus norvegicus, UniProt P28565). Description: Displacement of [3H]5OH-tryptamine rat recombinant 5HT1D receptor.
Data set [10] deals with T1, 5-hydroxytryptamine receptor 3A. Description: Displacement of [3H]granisetron from human recombinant 5HT3 receptor.
In data set [11] the target is 5-hydroxytryptamine receptor 6 (Homo sapiens, UniProt P50406). Description: Displacement of [3H]LSD form human recombinant 5HT6 receptor. In outline: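 Membranes from sf9 cells expressing human 5-HT6 (14 µg/mL) or 5-HT7 (38 µg/mL) incubated 90 min at 27 °C with 2 nM [3H]LSD in 50 mM Tris-HCl containing 10 mM MgSO4 and 0.5 mM EDTA. Nonspecific binding defined with clozapine (10 and 250 µM).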
Sequence of 5-hydroxytryptamine receptor 6 (P50406 whole entry): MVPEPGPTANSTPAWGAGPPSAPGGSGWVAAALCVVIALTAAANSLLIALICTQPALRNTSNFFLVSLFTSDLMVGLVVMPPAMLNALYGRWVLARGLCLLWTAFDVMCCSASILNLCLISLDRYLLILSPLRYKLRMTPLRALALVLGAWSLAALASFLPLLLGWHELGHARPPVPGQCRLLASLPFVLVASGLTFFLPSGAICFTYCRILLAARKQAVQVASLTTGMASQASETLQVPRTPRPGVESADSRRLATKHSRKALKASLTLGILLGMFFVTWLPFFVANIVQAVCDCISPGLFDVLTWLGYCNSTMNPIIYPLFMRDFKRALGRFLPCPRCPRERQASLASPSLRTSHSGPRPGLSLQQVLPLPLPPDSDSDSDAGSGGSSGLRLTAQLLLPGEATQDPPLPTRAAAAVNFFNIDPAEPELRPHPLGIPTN

The target of data set [12] is Alpha-1A adrenergic receptor (Homo sapiens, UniProt P35348). The data set is described as follows: Displacement of [3H]prazosin form human recombinant alpha1A adrenergic receptor.
Sequence of Alpha-1A adrenergic receptor (P35348 whole entry): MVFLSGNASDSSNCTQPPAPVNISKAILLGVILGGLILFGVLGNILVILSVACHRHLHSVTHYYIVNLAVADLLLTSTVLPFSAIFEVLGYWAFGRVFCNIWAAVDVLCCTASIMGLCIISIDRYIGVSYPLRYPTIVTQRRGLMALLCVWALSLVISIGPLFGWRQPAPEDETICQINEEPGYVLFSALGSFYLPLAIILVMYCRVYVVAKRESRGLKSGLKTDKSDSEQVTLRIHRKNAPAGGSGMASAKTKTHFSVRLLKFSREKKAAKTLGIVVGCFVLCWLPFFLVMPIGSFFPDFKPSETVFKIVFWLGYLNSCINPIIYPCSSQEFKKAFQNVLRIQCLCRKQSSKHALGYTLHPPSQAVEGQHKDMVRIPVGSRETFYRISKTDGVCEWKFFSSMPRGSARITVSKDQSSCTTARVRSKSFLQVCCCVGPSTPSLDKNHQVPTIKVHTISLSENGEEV
The target of data set [13] is 5-hydroxytryptamine receptor 4 (Cavia porcellus) (UniProt O70528). The data set is described as follows: Displacement of [3H]GR-113808 from 5HT4 receptor in guinea pig striatum membrane at 1 uM. In kind it is cell membranes. The gist of the method: as §1
Sequence of 5-hydroxytryptamine receptor 4 (Cavia porcellus) (O70528 whole entry): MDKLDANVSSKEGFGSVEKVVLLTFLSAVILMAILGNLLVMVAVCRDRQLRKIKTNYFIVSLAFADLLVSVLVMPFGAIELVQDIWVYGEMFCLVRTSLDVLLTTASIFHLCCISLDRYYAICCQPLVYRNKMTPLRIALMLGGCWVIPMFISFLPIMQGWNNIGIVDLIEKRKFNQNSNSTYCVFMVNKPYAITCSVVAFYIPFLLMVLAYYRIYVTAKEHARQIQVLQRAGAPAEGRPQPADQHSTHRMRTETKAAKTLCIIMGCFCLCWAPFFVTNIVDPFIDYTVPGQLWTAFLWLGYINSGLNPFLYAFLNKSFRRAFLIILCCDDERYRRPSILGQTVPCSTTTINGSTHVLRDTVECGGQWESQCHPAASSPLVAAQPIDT

Sequence of 5-hydroxytryptamine receptor 1D (P28565 whole entry): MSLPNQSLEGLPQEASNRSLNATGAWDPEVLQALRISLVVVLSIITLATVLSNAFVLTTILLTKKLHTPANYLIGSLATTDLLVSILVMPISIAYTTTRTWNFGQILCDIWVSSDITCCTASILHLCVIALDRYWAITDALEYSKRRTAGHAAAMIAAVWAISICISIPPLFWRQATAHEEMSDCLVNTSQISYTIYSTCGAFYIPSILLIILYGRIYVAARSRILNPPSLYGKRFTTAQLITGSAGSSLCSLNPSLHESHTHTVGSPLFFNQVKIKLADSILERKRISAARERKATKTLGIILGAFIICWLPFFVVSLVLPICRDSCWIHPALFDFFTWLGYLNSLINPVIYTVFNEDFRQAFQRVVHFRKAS
Sequence of 5-hydroxytryptamine receptor 4 (O70528 whole entry): as the sequence (O70528 whole entry) above

Usually Ki stands for the equilibrium dissociation constant of an inhibitor or competing ligand from its target. Low values mean a stronger hold on the target, high ones a looser hold on the target. By LD50 is commonly meant the dose expected to kill half of the subjects tested. The low end stands for a more toxic substance, the high end for a less toxic substance. One may read the IC50 as the concentration at which inhibition is half-maximal. In general, inhibition refers to the drop in the measured response relative to a control, in per cent. Low readings indicate little suppression, high ones strong suppression. In [1], `CCCN1CCC(COc2nc3scc(C)c3n3cccc23)CC1` showed a Ki of 1.74 nM. In addition, the median lethal dose (LD50) in data set [2] turned out to be 200 mg/kg. Besides, the Activity entry in data set [3] is “Non-toxic”; in data set [4] it was 7.6. Further, the result in data set [5] was inactive. The IC50 in data set [6] was 385 nM; in data set [7] it was 5.01 µM; in data set [8], greater than 10 µM; in data set [9] it was 4.57 µM; in data set [10], 6.92 nM; in data set [11], greater than 10 µM. Besides, in [12], the IC50 was 74.1 nM. For the same compound, the inhibition in [13] came out at 100%.
